Screening data: PubChem, several laboratories
Rows were chosen to be rich in hits. Some 2.4% of all compounds tested hit in one or more screens of this group.
Jurkat NFkB inh: inhibitors of induced NF-kB luciferase reporter, primary screen, TCR NF-kB activation inhibitor project, cell-based, luminescence, uHTS. inhibition, % at 4 µM. 330,000 compounds, 0.53% hits. Jurkat, PMA/ionomycin-induced NF-kB luciferase reporter; in the data active means inhibition above about 50%
aDG glyco up: activators of alpha-DG glycosylation, primary screen, uHTS, Pro5-aDG cells, AlphaScreen; alpha-DG glycosylation AlphaScreen (IIH6); 0% Pro5, 100% B10-LARGE cell signal; activation, % at 10 µM; 360,000 compounds, 0.22% hits; AID 624168, 2012;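 active means activation of at least 8% versus controls, or a plate z-score of at least 8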;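 further: Pro5 are CHO cells carrying HIG-tagged alpha-DG that lacks glycosylation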
NR2E3 ag-1: NR2E3 agonists in two-hybrid cells, primary screen, cell-based, luminescence, CHO-S, Gal4-NCOR/VP16-NR2E3. Photoreceptor-specific nuclear receptor (Homo sapiens), Q9Y5X4. luciferase. inhibition of corepressor binding, % at 3.98 µM. 360,000 compounds, 0.35% hits;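 active means inhibition above the mean of all tested compounds plus 3 SD, cut at about 70% in these data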;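 further: 0% = DMSO with NR2E3 transfected cells and 100% = cells lacking NR2E3 construct; higher means lower luciferase signal from less NR2E3 corepressor binding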
Target sequence (Q9Y5X4 whole entry, looked up, the tested form may be a part): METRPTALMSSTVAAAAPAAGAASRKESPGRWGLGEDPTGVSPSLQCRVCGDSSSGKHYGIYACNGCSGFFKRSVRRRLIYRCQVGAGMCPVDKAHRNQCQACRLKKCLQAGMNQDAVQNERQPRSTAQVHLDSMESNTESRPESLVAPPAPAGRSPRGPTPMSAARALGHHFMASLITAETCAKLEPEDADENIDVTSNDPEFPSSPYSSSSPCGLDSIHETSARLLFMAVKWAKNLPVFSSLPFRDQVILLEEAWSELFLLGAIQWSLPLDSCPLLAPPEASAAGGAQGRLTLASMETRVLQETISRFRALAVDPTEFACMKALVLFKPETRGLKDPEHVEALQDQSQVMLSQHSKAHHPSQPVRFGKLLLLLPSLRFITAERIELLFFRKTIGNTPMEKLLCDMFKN
MPTP inh: mitochondrial permeability transition pore inhibitors, primary screen, biochemical, isolated mouse mitochondria, absorbance. inhibition, % at 10 µM. 360,000 compounds, 1.4% hits. AID 602449, 2012. Ca2+ swelling absorbance, 30 min;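 active means inhibition of 50% or more, scaled per plate between neutral and stimulator controls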;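 further: 0% = DMSO wells given calcium and 100% = 1 mM EGTA wells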
697 NFkB inh: inhibitors of PMA/ionomycin-induced NF-kB reporter, 697 cells, primary screen, B-cell NF-kB inhibitor project, cell-based, luminescence, uHTS; inhibition, % at 4 µM; 330,000 compounds, 0.33% hits; 697 B-cell NF-kB luciferase reporter, 16 h; in the data active means inhibition above about 35%
NR2E3 ag-2: inhibitors of NR2E3-RetCOR corepressor binding, primary screen, NR2E3 agonist project, biochemical, TR-FRET, GST-NR2E3, biotin-RetCOR; Photoreceptor-specific nuclear receptor (Homo sapiens), Q9Y5X4; AID 2300, 2010; 320,000 compounds, 0.12% hits; 1536-well; inhibition of corepressor binding, % at 4.78 µM;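 active means percent inhibition above the cutoff of mean plus 3 SD of all tested compounds, set per screening campaign, cut at about 20% in these data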;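 further: 0% = DMSO wells and 100% = biotin wells as full block of FRET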
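System: GST-tagged NR2E3 plus biotinylated RetCOR corepressor; Amount: 1.35 nM GST-tagged NR2E3 final; Dosing: single nominal compound dose of 4.8 µM; Schedule: 5 h incubation at 4 °C; Technique: TR-FRET with europium anti-GST and streptavidin-D2, 340 nm excitation; Controls: biotin wells as high control, 0.6% DMSO wells as low control.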
MPTP counter: fluorescence retest of MPTP screen hits in isolated mitochondria, single concentration; shares compounds with MPTP inh; membrane potential, Rhodamine 123 fluorescence; inhibition, % at 10 µM; 5,000 compounds, 78% hits; AID 624504, 2012; in the data active means inhibition above about 22%;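 further: 0% = DMSO vehicle and 100% = positive control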
An asterisk follows results filed as active.

Results for O=C1CCCC2=C1C(c1ccc(Cl)cc1)C1C(=O)c3ccccc3C1=N2 (stereo unspecified) ?
Jurkat NFkB inh: -4; aDG glyco up: 0; NR2E3 ag-1: 5; MPTP inh: 55*; 697 NFkB inh: 9; NR2E3 ag-2: -1; MPTP counter: 36*

How did CCC(C)Sc1cc(C(F)(F)F)c(C(=O)Nc2ccc(Cl)cc2)cn1 (stereo unspecified) do in these assays?
Jurkat NFkB inh: -11; aDG glyco up: 0; NR2E3 ag-1: 13; MPTP inh: 75*; 697 NFkB inh: -22; NR2E3 ag-2: 3; MPTP counter: 87*

How did CCO/N=C(\N)c1[nH]ncc1Br do in these assays?
Jurkat NFkB inh: 9; aDG glyco up: 0; NR2E3 ag-1: 15; MPTP inh: 0; 697 NFkB inh: 10; NR2E3 ag-2: 3

What do the screens show for `Cc1ccc(C(=O)Nc2cccc(C(F)(F)F)c2)cc1NC(=O)c1nccn1C`?
Jurkat NFkB inh: 1; aDG glyco up: 0; NR2E3 ag-1: -14; MPTP inh: 1; 697 NFkB inh: -17; NR2E3 ag-2: -3

What do the screens show for `Cc1ccc(C)c(S(=O)(=O)C(C#N)c2nc3ccccc3nc2N2CCOCC2)c1` (stereo unspecified)?
Jurkat NFkB inh: 7; aDG glyco up: 0; NR2E3 ag-1: -26; MPTP inh: 53*; 697 NFkB inh: -1; NR2E3 ag-2: 4; MPTP counter: 73*

How did Cc1ccc(C(=O)COc2nc(C)nc3ccccc23)cc1 do in these assays?
Jurkat NFkB inh: 4; aDG glyco up: 0; NR2E3 ag-1: -5; MPTP inh: 0; 697 NFkB inh: 12; NR2E3 ag-2: -2

Results for Cc1cccc(C(=O)NC(=S)NNC(=O)c2cccs2)c1 ?
Jurkat NFkB inh: -4; aDG glyco up: 0; NR2E3 ag-1: -35; MPTP inh: 54*; 697 NFkB inh: 0; NR2E3 ag-2: -3; MPTP counter: -12

How did O=C(Nc1cccc(S(=O)(=O)N2CCCCC2)c1)Nc1ccc(Cl)cc1Cl do in these assays?
Jurkat NFkB inh: 6; aDG glyco up: 3; NR2E3 ag-1: -12; MPTP inh: 85*; 697 NFkB inh: 12; NR2E3 ag-2: 0; MPTP counter: 73*

Results for COc1ccccc1NC(=O)Cc1csc(NC(=S)Nc2ccc(C)cc2)n1 ?
Jurkat NFkB inh: 2; aDG glyco up: 0; NR2E3 ag-1: 11; MPTP inh: 72*; 697 NFkB inh: -33; NR2E3 ag-2: 1; MPTP counter: 75*

How did COc1ccc(-c2cc(C(=O)O)c3ccccc3n2)c(OC)c1 do in these assays?
Jurkat NFkB inh: 7; aDG glyco up: 0; NR2E3 ag-1: -15; MPTP inh: -2; 697 NFkB inh: 12; NR2E3 ag-2: 2

Results for COc1ccc(/C=C2\SC(=S)N(CCCC(=O)Nc3cccc(C(=O)O)c3)C2=O)cc1OC ?
Jurkat NFkB inh: 4; aDG glyco up: 0; NR2E3 ag-1: 2; MPTP inh: 0; 697 NFkB inh: 8; NR2E3 ag-2: -1

Results for O=C(Nc1csc([N+](=O)[O-])c1)Nc1c(Cl)cccc1Cl ?
Jurkat NFkB inh: 18; aDG glyco up: 0; NR2E3 ag-1: 17; MPTP inh: 67*; 697 NFkB inh: 24; NR2E3 ag-2: 0; MPTP counter: 88*

Results for COC(=O)C1CCN(C(=O)COC(=O)[C@@H]2CC(O)CN2S(=O)(=O)c2ccc3c(c2)OCCO3)CC1 (stereo partly specified) ?
Jurkat NFkB inh: -5; aDG glyco up: 0; NR2E3 ag-1: -2; MPTP inh: 1; 697 NFkB inh: -18; NR2E3 ag-2: 1

What do the screens show for `O=C(COC(=O)c1cccc(Br)c1)NCCc1ccccc1`?
Jurkat NFkB inh: -1; aDG glyco up: 0; NR2E3 ag-1: -9; MPTP inh: -1; 697 NFkB inh: 2; NR2E3 ag-2: 1

Results for Fc1ccc(C(c2nnnn2Cc2cccs2)N2CCN(C3CCCC3)CC2)cc1 (stereo unspecified) ?
Jurkat NFkB inh: 0; aDG glyco up: 0; NR2E3 ag-1: -8; MPTP inh: -1; 697 NFkB inh: 6; NR2E3 ag-2: -2

How did Cc1ccccc1OCCC(=O)Nc1ccc(F)c(Cl)c1 do in these assays?
Jurkat NFkB inh: 6; aDG glyco up: 1; NR2E3 ag-1: -1; MPTP inh: 85*; 697 NFkB inh: -5; NR2E3 ag-2: 1; MPTP counter: 85*

How did CCCCc1ccc(NC(=S)NCCc2ccc(F)cc2)cc1 do in these assays?
Jurkat NFkB inh: -17; aDG glyco up: 3; NR2E3 ag-1: 29; MPTP inh: 82*; 697 NFkB inh: -17; NR2E3 ag-2: 1; MPTP counter: 105*

Results for CCSc1nsc(NC(=O)Nc2ccccc2F)n1 ?
Jurkat NFkB inh: -44; aDG glyco up: 0; NR2E3 ag-1: -175; MPTP inh: 66*; 697 NFkB inh: -92; NR2E3 ag-2: -6; MPTP counter: 87*

Results for CCOc1ccc(-n2c(SCC(=O)Nc3ccc4c(c3)OCO4)nc3c(c2=O)SCC3)cc1 ?
aDG glyco up: 0; NR2E3 ag-1: -14; MPTP inh: 0

What do the screens show for `Cc1onc(-c2ccccc2)c1C(=O)OCC(=O)Nc1ccc(OC(F)(F)F)cc1`?
Jurkat NFkB inh: -8; aDG glyco up: 1; NR2E3 ag-1: 19; MPTP inh: 86*; 697 NFkB inh: -13; NR2E3 ag-2: 3; MPTP counter: 91*

Results for O=C(C1CCC1)N1CCc2cc(S(=O)(=O)Nc3ccc4c(c3)OCCO4)ccc21 ?
Jurkat NFkB inh: 21; aDG glyco up: 4; NR2E3 ag-1: 41; MPTP inh: 65*; 697 NFkB inh: -41; NR2E3 ag-2: 1; MPTP counter: 81*

How did O=C(N/N=C/c1cc(Cl)ccc1O)c1ccc(Br)cc1 do in these assays?
aDG glyco up: 1; NR2E3 ag-1: -4; MPTP inh: 92*; NR2E3 ag-2: 2; MPTP counter: 64*

Results for Cc1ccc(C(=O)c2cc([N+](=O)[O-])ccc2N2CCN(C)CC2)cc1 ?
Jurkat NFkB inh: 41; aDG glyco up: -1; NR2E3 ag-1: -59; MPTP inh: 1; 697 NFkB inh: -2; NR2E3 ag-2: 0

Results for N#Cc1ccsc1NC(=O)c1ccc(Cl)c([N+](=O)[O-])c1 ?
Jurkat NFkB inh: -33; aDG glyco up: 0; NR2E3 ag-1: 0; MPTP inh: 82*; 697 NFkB inh: -81; NR2E3 ag-2: 1; MPTP counter: 71*
